# Experimental data as given in ChEMBL document CHEMBL1138002, “Synthesis and biological evaluation of thiazolidine-2,4-dione and 2,4-thione derivatives as inhibitors of translation initiation” (2004).
# Assays:
# Assay type in all cases: functional
# [1] = Ratio of intensity of phosphorylation of phosphorylated eIF2a to the intensity of the total eIF2a was determined
# Procedure, shortened: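 Cells exposed to drug at 5 µM; extracts analysed by Western blot with phospho-Ser51-specific rabbit anti-eIF2a and mouse monoclonal total eIF2a antibodies, quantified by infrared imaging. Phospho/total eIF2a intensity ratio normalized to DMSO; TRO positive, DMSO negative control; mean ± SD of three determinations.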
# A549 [2] = assay: Inhibition of human lung cancer cell line (A549) growth by 50% in sulforhodamine-B assay
# Procedure, shortened: (§1)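 Human A549 lung cancer cells; growth inhibition read by sulforhodamine B assay, staining cellular protein content. GI50 taken as concentration needed to inhibit 50% of cell proliferation. DMSO negative control, troglitazone (TRO) positive control; mean ± SD from three determinations.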
# A549 [3] = assay: Inhibition of human lung cancer cell line (A549) by 50% in sulforhodamine B assay; procedure, shortened: as §1
SMILES,GI50 (A549 [2]),GI50 (A549 [3]),Ratio [1]
O=C1NC(=S)S/C1=C\c1cc(Br)ccc1OCc1ccccc1,7 µM,–,1.4
O=C1NC(=S)S/C1=C\c1ccccc1OCc1ccccc1,13 µM,–,1.17
Cc1c(C)c2c(c(C)c1O)CCC(C)(COc1ccc(CC3SC(=O)NC3=O)cc1)O2 (stereo not given) [TROGLITAZONE],–,15 µM,2.12
COc1ccc(OCc2ccccc2)c(/C=C2\SC(=S)NC2=O)c1,7 µM,–,0.94
O=C1NC(=S)SC1Cc1cc(Cl)ccc1OCc1ccccc1 (stereo not given),29 µM,–,1.25
Cc1ccc(OCc2ccccc2)c(/C=C2\SC(=O)NC2=O)c1,8 µM,–,1.94
O=C1NC(=O)/C(=C/c2cc([N+](=O)[O-])ccc2OCc2ccccc2)S1,14 µM,–,0.89
CC(C)(C)c1ccc(OCc2ccccc2)c(/C=C2\SC(=S)NC2=O)c1,7 µM,–,1.97
O=C1NC(=S)S/C1=C\c1cc(F)ccc1OCc1ccccc1,9 µM,–,5.02
Cc1ccc(OCc2ccccc2)c(/C=C2\SC(=S)NC2=O)c1,6 µM,–,4.15
CC(C)(C)c1ccc(OCc2ccccc2)c(CC2SC(=O)NC2=O)c1 (stereo not given),–,12 µM,0.79
O=C1NC(=O)/C(=C/c2ccccc2OCc2ccccc2)S1,35 µM,–,0.92
COc1ccc(OCc2ccccc2)c(/C=C2\SC(=O)NC2=O)c1,14 µM,–,0.98

# Further lines, with some results ahead:
GI50 (A549 [2]),GI50 (A549 [3]),SMILES,Ratio [1]
5 µM,–,O=C1NC(=O)/C(=C/c2cc(Br)ccc2OCc2ccccc2)S1,4.05
2 µM,–,CC(C)(C)c1ccc(OCc2ccccc2)c(/C=C2\SC(=O)NC2=O)c1,6.98
4 µM,–,O=C1NC(=O)/C(=C/c2cc(F)ccc2OCc2ccccc2)S1,0.72
4 µM,–,O=C1NC(=S)S/C1=C\c1cc(-c2ccccc2)ccc1OCc1ccccc1,2.35
5 µM,–,O=C1NC(=S)S/C1=C\c1cc([N+](=O)[O-])ccc1OCc1ccccc1,3.49
2 µM,–,O=C1NC(=O)/C(=C/c2cc(-c3ccccc3)ccc2OCc2ccccc2)S1,0.76
5 µM,–,O=C1NC(=S)S/C1=C\c1cc(N2CCOCC2)ccc1OCc1ccccc1,0.92
5 µM,–,O=C1NC(=O)/C(=C/c2cc(Cl)ccc2OCc2ccccc2)S1,4.52
5 µM,–,O=C1NC(=S)S/C1=C\c1cc(Cl)ccc1OCc1ccccc1,1.76
3 µM,–,O=C1NC(=S)S/C1=C\c1cc(N2CCCCC2)ccc1OCc1ccccc1,0.75
2 µM,–,CC(C)(C)c1ccc(-c2ccc(OCc3ccccc3)c(/C=C3\SC(=O)NC3=O)c2)cc1,1.16
2 µM,–,CC(C)(C)c1ccc(-c2ccc(OCc3ccccc3)c(/C=C3\SC(=S)NC3=O)c2)cc1,1.37
